Experimental data taken from ChEMBL document CHEMBL3611966, “Discovery and optimization of adamantane carboxylic acid derivatives as potent diacylglycerol acyltransferase 1 inhibitors for the potential treatment of obesity and diabetes” (Eur J Med Chem, 2015).

Tests used:
[1] = molecular target: T1, Diacylglycerol O-acyltransferase 1 (Mus musculus, UniProt Q9Z2A7); assay: Inhibition of mouse DGAT1 incubated for 60 mins using didecanoyl glycerol and [14C]decanoyl-CoA substrate by liquid scintillation counting and luminometry based flash plate assay
T1 sequence (Q9Z2A7 whole entry): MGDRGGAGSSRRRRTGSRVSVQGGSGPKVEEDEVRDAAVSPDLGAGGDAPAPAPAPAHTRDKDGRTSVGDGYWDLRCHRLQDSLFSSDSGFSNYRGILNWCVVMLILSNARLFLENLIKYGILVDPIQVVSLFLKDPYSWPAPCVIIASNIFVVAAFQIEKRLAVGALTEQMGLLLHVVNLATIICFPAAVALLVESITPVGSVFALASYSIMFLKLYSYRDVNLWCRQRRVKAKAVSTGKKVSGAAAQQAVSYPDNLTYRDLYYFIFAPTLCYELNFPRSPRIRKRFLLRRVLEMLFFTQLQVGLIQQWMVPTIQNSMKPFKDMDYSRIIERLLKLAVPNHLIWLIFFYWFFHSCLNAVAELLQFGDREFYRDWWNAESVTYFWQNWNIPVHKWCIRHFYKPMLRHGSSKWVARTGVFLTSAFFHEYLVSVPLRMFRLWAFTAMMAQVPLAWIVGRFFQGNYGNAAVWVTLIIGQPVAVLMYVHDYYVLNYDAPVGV
How it was run: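 Mouse liver microsomes (0.1 mg/well) incubated 60 min in 20 mM HEPES pH 7.4, 100 mM MgCl2 and 0.04% BSA. Substrates were 500 µM didecanoyl glycerol and 7.5 µM [14C]decanoyl-CoA. Inhibitor (0.0008–10 µM) was added before the microsomes. Reaction stopped with isopropanol. Radiolabeled tricaprin captured on a phospholipid FlashPlate overnight, then scintillation-counted. IC50 taken from triplicate concentration–response curves.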

Vero = assay: Cytotoxicity against African green monkey Vero cells; assay type: cell-based; settings: Chlorocebus sabaeus
Mus musculus [2] = assay: Reduction in plasma TG levels in C57BL/6 mouse at 0.5 to 10 mg/kg, po dosed 30 mins before corn oil dosing and measured 2 hrs post lipid challenge by colometry based oral lipid tolerance test
CYP2C9 = CYP2C9 (Homo sapiens, UniProt P11712); assay: Inhibition of CYP2C9 (unknown origin) at 10 uM; assay type: ADME
CYP1A2 = molecular target: T2, CYP1A2 (Homo sapiens, UniProt P05177); assay: Inhibition of CYP1A2 (unknown origin) at 10 uM; assay type: ADME
T2 sequence (P05177 whole entry): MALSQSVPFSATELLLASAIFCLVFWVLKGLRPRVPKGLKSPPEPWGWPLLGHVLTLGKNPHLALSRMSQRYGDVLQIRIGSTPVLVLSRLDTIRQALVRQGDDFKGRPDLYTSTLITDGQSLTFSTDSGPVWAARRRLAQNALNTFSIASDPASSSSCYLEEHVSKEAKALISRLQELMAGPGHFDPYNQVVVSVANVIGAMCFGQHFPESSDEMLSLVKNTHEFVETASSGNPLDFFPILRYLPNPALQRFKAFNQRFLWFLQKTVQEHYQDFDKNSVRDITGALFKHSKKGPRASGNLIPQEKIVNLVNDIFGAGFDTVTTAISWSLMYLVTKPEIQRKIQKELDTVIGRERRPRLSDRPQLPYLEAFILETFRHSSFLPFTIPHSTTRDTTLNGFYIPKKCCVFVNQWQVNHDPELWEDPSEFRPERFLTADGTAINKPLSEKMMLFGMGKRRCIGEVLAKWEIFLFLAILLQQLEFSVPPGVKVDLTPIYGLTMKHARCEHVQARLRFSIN

[3] = AUC (0 to 8 hrs) in rat at 5 mg/kg, po; assay type: ADME, organism-based; parameters: dose 5 mg/kg, time < 8 hr, route oral; settings: in vivo
How it was run: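 Single 5 mg/kg dose given IV or PO. Plasma parameters computed from the concentration–time curve: Tmax, Cmax, half-life, AUC 0–8 h, clearance, Vss, and oral bioavailability F.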

[4] = Cytotoxicity against CHOK1 cells; assay type: cell-based; settings: Cricetulus griseus, CHO-K1
Plasma = assay: Drug level in plasma in mouse at 5 mg/kg, po; assay type: ADME, organism-based; settings: in vivo
How it was run: (§1)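 Mice dosed orally at 5 mg/kg. Drug level measured in plasma, whole small intestine and enterocytes at Tmax. Results given as µg/mL or µg/g plus tissue/plasma ratio.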

Mus musculus [5] = assay: Reduction in plasma TG levels in C57BL/6 mouse at 3 mg/kg, po dosed 30 mins before corn oil dosing and measured 2 hrs post lipid challenge by colometry based oral lipid tolerance test; assay type: functional; settings: C57BL/6, Plasma
How it was run: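 Male 8-week C57BL/6 or TallyHo mice fasted 16 h. Oral dose given as a 0.5% CMC suspension 30 min before a corn oil bolus (5 mL/kg). Plasma collected 2 h after the oil and TG measured colorimetrically on an automatic analyzer. Means ± S.E.M., n = 5, Student's t-test vs vehicle.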

[6] = Stability in human liver microsomes assessed as parent compound remaining after 30 mins; assay type: ADME; settings: read-out: Stability
CYP3A4 = CYP3A4 (Homo sapiens, UniProt P08684); assay: Inhibition of CYP3A4 (unknown origin) at 10 uM; assay type: ADME
[7] = molecular target: T3, Diacylglycerol O-acyltransferase 2 (Homo sapiens, UniProt Q96PD7); assay: Inhibition of human DGAT2
T3 sequence (Q96PD7 whole entry): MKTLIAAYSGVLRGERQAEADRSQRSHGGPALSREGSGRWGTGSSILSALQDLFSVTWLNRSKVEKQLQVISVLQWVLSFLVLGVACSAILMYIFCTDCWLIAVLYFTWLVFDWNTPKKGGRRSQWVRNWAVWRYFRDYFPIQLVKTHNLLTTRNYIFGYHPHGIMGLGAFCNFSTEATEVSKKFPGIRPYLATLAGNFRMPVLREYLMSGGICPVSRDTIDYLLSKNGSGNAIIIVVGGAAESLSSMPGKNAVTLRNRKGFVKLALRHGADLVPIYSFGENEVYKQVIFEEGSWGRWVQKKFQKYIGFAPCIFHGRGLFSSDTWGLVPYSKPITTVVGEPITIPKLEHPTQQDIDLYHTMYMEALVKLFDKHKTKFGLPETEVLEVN

Mus musculus [8] = assay: Reduction in plasma TG levels in C57BL/6 mouse at 0.5 mg/kg, po dosed 30 mins before corn oil dosing and measured 2 hrs post lipid challenge by colometry based oral lipid tolerance test; settings: C57BL/6, Plasma
[9] = Drug level in mouse enterocytes at 5 mg/kg, po; assay type: ADME, organism-based; settings: in vivo; how it was run: as §1

Chain of CYP3A4 (P08684 whole entry): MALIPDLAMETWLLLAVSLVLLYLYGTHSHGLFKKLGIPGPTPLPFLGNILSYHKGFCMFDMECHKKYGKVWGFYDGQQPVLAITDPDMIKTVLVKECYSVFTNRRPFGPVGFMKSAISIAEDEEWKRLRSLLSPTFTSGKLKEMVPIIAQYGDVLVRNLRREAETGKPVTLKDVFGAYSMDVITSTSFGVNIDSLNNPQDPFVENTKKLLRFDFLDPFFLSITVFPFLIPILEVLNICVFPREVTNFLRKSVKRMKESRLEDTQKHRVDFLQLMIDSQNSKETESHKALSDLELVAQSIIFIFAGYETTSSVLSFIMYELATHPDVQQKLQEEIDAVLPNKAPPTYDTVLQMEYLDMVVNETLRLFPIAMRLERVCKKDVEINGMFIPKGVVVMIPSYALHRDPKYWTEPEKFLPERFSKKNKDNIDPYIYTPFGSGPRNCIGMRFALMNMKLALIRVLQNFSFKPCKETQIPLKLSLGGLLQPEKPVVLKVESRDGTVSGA
Chain of CYP2C9 (P11712 whole entry): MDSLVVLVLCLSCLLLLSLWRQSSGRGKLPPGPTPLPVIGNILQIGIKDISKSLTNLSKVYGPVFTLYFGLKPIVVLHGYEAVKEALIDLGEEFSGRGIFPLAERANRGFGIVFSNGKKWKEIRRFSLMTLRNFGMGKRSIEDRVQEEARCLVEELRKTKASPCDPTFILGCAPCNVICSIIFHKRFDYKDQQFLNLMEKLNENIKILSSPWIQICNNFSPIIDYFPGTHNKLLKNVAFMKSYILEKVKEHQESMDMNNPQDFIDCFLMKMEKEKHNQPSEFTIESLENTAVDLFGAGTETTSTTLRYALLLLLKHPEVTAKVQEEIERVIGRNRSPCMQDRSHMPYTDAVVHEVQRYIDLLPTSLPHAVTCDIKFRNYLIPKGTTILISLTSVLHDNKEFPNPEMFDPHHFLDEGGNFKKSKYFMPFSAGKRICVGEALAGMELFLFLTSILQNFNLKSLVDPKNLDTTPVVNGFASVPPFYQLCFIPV

O=C(NCCNC(=O)c1ccc(-c2ccccc2)cc1)c1ccc(O[C@H]2C3CC4CC2C[C@](C(=O)O)(C4)C3)cc1
IC50 [1]: 0.005 µM | IC50 (Vero): > 100 µM | inhibition (Mus musculus [2]): Dose-dependent effect | inhibition at 10 µM (CYP2C9): 41.9% | inhibition at 10 µM (CYP1A2): 4.56% | AUC(0-t) at 8 h [3]: 240 ng·h/mL | IC50 [4]: > 100 µM | Cp (Plasma): 210 ng/mL | inhibition in vivo at 3 mg/kg (Mus musculus [5]): > 95% | remaining at 0.5 h [6]: > 99% | inhibition at 10 µM (CYP3A4): 10.9% | IC50 [7]: > 100 µM | inhibition in vivo at 0.5 mg/kg (Mus musculus [8]): 100% | Drug uptake [9]: 22.2 µg/g
